Results from ChEMBL document CHEMBL2169868, “Flavone-based novel antidiabetic and antidyslipidemic agents” (J Med Chem, 2012).
Active and inactive are the calls of the source. The rule behind the calls is not given here.

Columns and labels:
[1] = Mean residence time in Sprague-Dawley rat at 2.5 mg/kg, iv by LC-MS/MS method; format: ADME, organism-based; parameters: dose 2.5 mg/kg, route intravenous; settings: in vivo
How it was run: (§1)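 Male Sprague−Dawley rats given a single 2.5 mg/kg iv dose; one formulation was DMF/PG/water (2:4:4), 0.2 μ filtered. Blood drawn from 0.08 to 48 h. Plasma assayed by LC-MS/MS with linear range 0.78−400 ng/mL.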

[2] = Mean residence time in Sprague-Dawley rat at 25 mg/kg, po by LC-MS/MS method; format: ADME, organism-based; parameters: dose 25 mg/kg, route oral; settings: in vivo
How it was run: (§2)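 Male Sprague−Dawley rats given a single 25 mg/kg oral dose (aqueous 0.5% methyl cellulose suspension for one compound). Blood drawn from 0.08 to 48 h. LC-MS/MS, linear range 0.78−400 ng/mL.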

[3] = Plasma clearance in Sprague-Dawley rat at 2.5 mg/kg, iv by LC-MS/MS method; format: ADME, organism-based; parameters: dose 2.5 mg/kg, route intravenous; how it was run: as §1
[4] = Plasma clearance in Sprague-Dawley rat at 25 mg/kg, po by LC-MS/MS method; format: ADME, organism-based; parameters: dose 25 mg/kg, route oral; how it was run: as §2
[5] = Tmax in Sprague-Dawley rat at 25 mg/kg, po by LC-MS/MS method; format: ADME, organism-based; parameters: dose 25 mg/kg, route oral; settings: in vivo; how it was run: as §2
[6] = Cmax in Sprague-Dawley rat at 2.5 mg/kg, iv by LC-MS/MS method; format: ADME, organism-based; parameters: dose 2.5 mg/kg, route intravenous; settings: in vivo; how it was run: as §1
[7] = Cmax in Sprague-Dawley rat at 25 mg/kg, po by LC-MS/MS method; format: ADME, organism-based; parameters: dose 25 mg/kg, route oral; settings: in vivo; how it was run: as §2
[8] = tested on: Mus musculus; test: Antidiabetic activity in diabetic C57BL/KsJ db/db mouse model assessed as reduction in postprandial glucose level in hyperglycemia at 25 mg/kg, po measured 2 hrs post dose; format: functional; parameters: scale not given: the % may be the effect or the level left
How it was run: (§3)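 db/db mice (C57BL/KsJ, 12−18 weeks, 40−50 g; selected by glucose 200−350 mg/dL) dosed orally daily for 10 consecutive days at 1, 3, 10, 25 or 50 mg/kg; postprandial blood glucose profile recorded on day 6 with food access interrupted; mean % change versus vehicle in 5 animals per group; Student t test.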

[9] = tested on: Mus musculus; test: Antidiabetic activity in diabetic C57BL/KsJ db/db mouse model assessed as reduction in postprandial glucose level in hyperglycemia at 10 mg/kg, po measured 2 hrs post dose; format: functional; parameters: scale not given: the % may be the effect or the level left; how it was run: as §3
[10] = tested on: Mus musculus; test: Antidiabetic activity in diabetic C57BL/KsJ db/db mouse model assessed as reduction in postprandial glucose level in hyperglycemia at 3 mg/kg, po measured 2 hrs post dose; format: functional; parameters: scale not given: the % may be the effect or the level left; how it was run: as §3
[11] = tested on: Mus musculus; test: Antidiabetic activity in diabetic C57BL/KsJ db/db mouse model assessed as reduction in postprandial glucose level in hyperglycemia at 1 mg/kg, po measured 2 hrs post dose; format: functional; parameters: scale not given: the % may be the effect or the level left; how it was run: as §3
[12] = tested on: Mus musculus; test: Antidiabetic activity in diabetic C57BL/KsJ db/db mouse model assessed as improvement in glucose tolerance in hyperglycemia at 100 mg/kg, po measured 2 hrs post dose; format: functional
[13] = tested on: Mus musculus; test: Antidiabetic activity in diabetic C57BL/KsJ db/db mouse model assessed as improvement in glucose tolerance in hyperglycemia at 25 mg/kg, po measured 2 hrs post dose; format: functional
[14] = tested on: Mus musculus; test: Antidiabetic activity in diabetic C57BL/KsJ db/db mouse model assessed as improvement in glucose tolerance in hyperglycemia at 10 mg/kg, po measured 2 hrs post dose; format: functional
[15] = tested on: Mus musculus; test: Antidiabetic activity in diabetic C57BL/KsJ db/db mouse model assessed as improvement in glucose tolerance in hyperglycemia at 3 mg/kg, po measured 2 hrs post dose; format: functional
[16] = tested on: Mus musculus; test: Antidiabetic activity in diabetic C57BL/KsJ db/db mouse model assessed as improvement in glucose tolerance in hyperglycemia at 1 mg/kg, po measured 2 hrs post dose; format: functional
[17] = tested on: Mus musculus; test: Reduction in body weight in diabetic C57BL/KsJ db/db mouse model in hyperglycemia at 25 mg/kg, po qd for 10 days relative to untreated control; format: functional
How it was run: (§4)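 db/db mice (C57BL/KsJ, 12−18 weeks, 40−50 g, glucose 200−350 mg/dL), housed at 23 ± 2.0 °C on a 12 h light cycle. Oral dosing daily for 10 days. Blood glucose checked each morning through day 9. Body weight recorded daily from day 1 to day 10. Mean % change versus vehicle, 5 mice per group; Student t test.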

[18] = tested on: Mus musculus; test: Antihyperglycemic activity in diabetic C57BL/KsJ db/db mouse model assessed as reduction in plasma insulin level in hyperglycemia at 25 mg/kg, po qd for 10 days; format: functional; parameters: scale not given: the % may be the effect or the level left
How it was run: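 db/db mice dosed orally every day for 10 days. On day 11, retro-orbital blood was drawn and plasma insulin measured. Mean % change versus vehicle-treated control, 5 mice per group; Student t test.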

[19] = tested on: Mus musculus; test: Antidyslipidemic activity in diabetic C57BL/KsJ db/db mouse model assessed as increase in plasma HDL-C/cholesterol ratio at 25 mg/kg, po qd for 10 days; format: functional
How it was run: (§5)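 db/db mice (blood glucose 200−350, TG 170−250, cholesterol 170−250, HDL-C 32−40 mg/dL) dosed orally at 25 mg/kg daily for 10 days; retro-orbital blood taken on day 11 for plasma TG, cholesterol and HDL-C (and HDL-C/CHOL ratio); mean % change versus vehicle control, 5 mice per group; Student t test.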

[20] = tested on: Mus musculus; test: Antidyslipidemic activity in diabetic C57BL/KsJ db/db mouse model assessed as reduction in plasma cholesterol level at 25 mg/kg, po qd for 10 days; format: functional; parameters: scale not given: the % may be the effect or the level left; how it was run: as §5
[21] = tested on: Mus musculus; test: Antidyslipidemic activity in diabetic C57BL/KsJ db/db mouse model assessed as increase in plasma HDL-cholesterol level at 25 mg/kg, po qd for 10 days; format: functional; how it was run: as §5
[22] = tested on: Mus musculus; test: Antidyslipidemic activity in diabetic C57BL/KsJ db/db mouse model assessed as reduction in plasma triglyceride level at 25 mg/kg, po qd for 10 days; format: functional; parameters: scale not given: the % may be the effect or the level left; how it was run: as §5
[23] = tested on: Mus musculus; test: Antihyperglycemic activity in diabetic C57BL/KsJ db/db mouse model assessed as improvement in glucose tolerance in hyperglycemia at 25 mg/kg, po qd for 10 days; format: functional
How it was run: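 Male/female C57BL/KsJ db/db mice, 12−18 weeks, 40−50 g, selected for glucose 200−350 mg/dL. Oral dosing daily for 10 days. OGTT on day 10 after an overnight fast: compound at −30 min, then 3 g/kg oral glucose at 0 min. Glucose read at 30, 60, 90 and 120 min. AUC taken versus vehicle, 5 mice per group.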

[24] = tested on: Mus musculus; test: Antihyperglycemic activity in diabetic C57BL/KsJ db/db mouse model assessed as reduction in hyperglycemia at 25 mg/kg, po qd for 10 days; format: functional; parameters: scale not given: the % may be the effect or the level left; how it was run: as §4
[25] = Oral bioavailability in Sprague-Dawley rat at 25 mg/kg by LC-MS/MS method; format: ADME, organism-based; settings: in vivo; how it was run: as §2
[26] = Elimination half life in Sprague-Dawley rat at 2.5 mg/kg, iv by LC-MS/MS method; format: ADME, organism-based; parameters: dose 2.5 mg/kg, route intravenous; settings: in vivo, read-out: beta t1/2 (converted); how it was run: as §1
[27] = Elimination half life in Sprague-Dawley rat at 25 mg/kg, po by LC-MS/MS method; format: ADME, organism-based; parameters: dose 25 mg/kg, route oral; settings: in vivo, read-out: beta t1/2 (converted); how it was run: as §2
[28] = Volume of distribution in Sprague-Dawley rat at 2.5 mg/kg, iv by LC-MS/MS method; format: ADME, organism-based; parameters: dose 2.5 mg/kg, route intravenous; settings: in vivo; how it was run: as §1
[29] = tested on: Rattus norvegicus; test: Volume of distribution in Sprague-Dawley rat at 25 mg/kg, po by LC-MS/MS method; format: ADME, organism-based; parameters: dose 25 mg/kg, route oral; settings: in vivo; how it was run: as §2
[30] = tested on: Rattus norvegicus; test: AUC in Sprague-Dawley rat at 25 mg/kg, po by LC-MS/MS method; settings: in vivo
[31] = tested on: Rattus norvegicus; test: AUC in Sprague-Dawley rat at 2.5 mg/kg, iv by LC-MS/MS method; settings: in vivo
[32] = tested on: Mus musculus; test: Antidiabetic activity in diabetic C57BL/KsJ db/db mouse model assessed as reduction in postprandial glucose level in hyperglycemia at 50 mg/kg, po measured 2 hrs post dose; parameters: scale not given: the % may be the effect or the level left

## CC(C)NC[C@H](O)COc1ccc2c(=O)cc(-c3cc(O)cc(O)c3)oc2c1
[1]
  MRT: 4.9 h
[2]
  MRT: 5.96 h
[3]
  clearance: 55 mL/min/kg
[4]
  CL/F: 54.5 mL/min/kg
[5]
  Tmax: 0.33 h
[6]
  Cmax: 1810 ng/mL
[7]
  Cmax: 21.2 ng/mL
[8]
  Activity: 31.6%
[9]
  Activity: 31.2%
[10]
  Activity: 27.1%
[11]
  Activity: 12.1%
[12]
  Activity: 49.2%
[13]
  Activity: 41.1%
[14]
  Activity: 30.7%
[15]
  Activity: 19.7%
[16]
  Activity: 12%
[17]
  Activity: inactive
[18]
  Activity: 39.2%
[19]
  Percent increase in HDL-C/cholesterol ratio vs vehicle: 68.7
[20]
  Activity: 27%
[21]
  Activity: 23.1%
[22]
  Activity: 21%
[23]
  Activity: 29.7%
[24]
  Activity: 45.6%
[25]
  bioavailability: 0.52%
[26]
  half-life: 4.83 h
[27]
  half-life: 3.39 h
[28]
  Vd: 16.2 L/kg
[29]
  Vd: 16.18 L/kg
[30]
  AUC: 39.5 ng·h/mL
[31]
  AUC: 756 ng·h/mL
[32]
  Activity: 35.4%
